What is called IC50 is the concentration needed to halve the response being measured.

The subject of one test is LNCaP. Kind of test: Antiproliferative activity against human LNCAP expressing AR assessed as reduction in cell viability incubated for 6 days by CCK-8 assay. The format is functional, cell-based. The following applies: 144 h. The method, boiled down: (§1)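 Cell proliferation assay run on LNCaP/AR, VCaP, 22Rv1, PC-3 and L-02 cells, with PC-3 and L-02 serving as AR-independent toxicity controls. IC50 fitted in GraphPad Prism 5 as the mean of at least two experiments, each in duplicate. Deviations under 35%.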

The next test relates to VCaP. Kind of test: Antiproliferative activity against human VCaP expressing AR assessed as reduction in cell viability incubated for 6 days by CCK-8 assay. The format is functional, cell-based. The following applies: 144 h. The method, boiled down:
as §1

A further test concerns CWR22R. Kind of test: Antiproliferative activity against human 22Rv1 expressing AR assessed as reduction in cell viability incubated for 6 days by CCK-8 assay. It is filed as functional, cell-based. The following applies: 22Rv1, 144 h. An outline of the steps: as §1
The subject of the next test is PC-3. Kind of test: Cytotoxicity against human PC3 assessed as reduction in cell viability incubated for 6 days by CCK-8 assay. It is filed as cell-based. The following applies: PC-3, 144 h. An outline of the steps:
as §1
For orientation: Tetrazolium assays rely on reduction of a dye to a coloured formazan, in cell work by metabolically active cells.

The next test relates to L02. Kind of test: Cytotoxicity against human L02 assessed as reduction in cell viability incubated for 6 days by CCK-8 assay. The following applies: L02, 144 h. The format is cell-based. The method, boiled down:
as §1

Take `C[C@@H](Cn1ccc(-c2ccc(C#N)c(Cl)c2)n1)Nc1ccncc1`: the IC50 is 2.56 µM with LNCaP, 9.9 µM in the test on VCaP and 11.5 µM in the test with CWR22R.

For the molecule `CC(=O)c1ccc(C(=O)N[C@@H](C)Cn2ccc(-c3ccc(C#N)c(Cl)c3)n2)cc1`, the IC50 in the test on LNCaP is 3.6 µM; in the test on VCaP, 1.4 µM; in the test on PC-3 it was greater than 30 µM; with L02, 15.3 µM.

As for `C[C@@H](Cn1ccc(-c2cc(F)c(C#N)c(Cl)c2)n1)NC(=O)Nc1cc(C(C)(C)C)[nH]n1`, the IC50 in the test with LNCaP was 1.63 µM; in the test on VCaP it was 5.12 µM; with PC-3, greater than 30 µM; with L02, 15 µM.

`CC(O)c1ccc(C(=O)N[C@@H](C)Cn2ccc(-c3ccc(C#N)c(Cl)c3)n2)cc1` (stereo not given in full): the 50% inhibitory concentration (IC50) with LNCaP is 3.69 µM; in the test on VCaP, 0.91 µM; in the test with PC-3 it was greater than 30 µM; in the test with CWR22R it was 9.05 µM; in the test on L02 it was greater than 30 µM.

For the molecule `C[C@@H](Cn1ccc(-c2ccc(C#N)c(Cl)c2)n1)Nc1ccc2c(ccn2C)c1`, the IC50 is 0.49 µM in the test with LNCaP, 2.13 µM in the test on VCaP and 12 µM in the test with CWR22R.

For the molecule `C[C@@H](Cn1ccc(-c2ccc(C#N)c(Cl)c2)n1)NC(=O)c1ccccc1`, the figures for the 50% inhibitory concentration (IC50) with LNCaP and in the test with PC-3 were 1.83 µM and greater than 30 µM, respectively.

For `C[C@@H](Cn1ccc(-c2ccc(C#N)c(Cl)c2)n1)Nc1cccc2cnccc12`, the concentration for half-maximal inhibition (IC50) in the test with LNCaP was 0.87 µM; in the test with VCaP it was greater than 30 µM; in the test on CWR22R, 21.2 µM.

As for `C[C@@H](Cn1ccc(-c2ccc(C#N)c(Cl)c2)n1)NC(=O)c1cc[nH]n1`, the half-inhibitory concentration (IC50) in the test on LNCaP is 1 µM; in the test on PC-3, 18.7 µM; in the test with CWR22R it was greater than 30 µM; in the test with L02 it was greater than 30 µM.

On to `CC(O)c1cc(C(=O)N[C@H](C)Cn2ccc(-c3ccc(C#N)c(Cl)c3)n2)n[nH]1` (stereo not given in full), for which the IC50 in the test on LNCaP was 1.65 µM; in the test on PC-3, greater than 30 µM; with CWR22R it was greater than 30 µM.

For the molecule `CC(Cn1ccc(-c2ccc(C#N)c(Cl)c2)n1)C(=O)Nc1cc[nH]n1` (racemic), the IC50 in the test with LNCaP, in the test on VCaP and in the test with PC-3 was greater than 30 µM in each case.

With `C[C@@H](Cn1ccc(-c2ccc(C#N)c(Cl)c2)n1)Nc1cc2ccccc2cn1`, the IC50 with LNCaP is 1.91 µM; in the test with VCaP, 1.58 µM; in the test on CWR22R, 12 µM.

In the case of `CC(=O)c1cc(C(=O)N[C@@H](C)Cn2ccc(-c3ccc(C#N)c(Cl)c3)n2)n[nH]1`, the IC50 with LNCaP was 1.13 µM; with PC-3, greater than 30 µM; in the test on CWR22R, greater than 30 µM.

On to `C[C@@H](Cn1ccc(-c2ccc(C#N)c(Cl)c2)n1)Nc1ccc2ccccc2c1`, for which the IC50 with LNCaP worked out at 7.7 µM; with VCaP it was 4.61 µM; in the test with CWR22R, 4.61 µM; in the test with L02, 26.8 µM.

For `C[C@@H](Cn1ccc(-c2ccc(C#N)c(Cl)c2)n1)Nc1ccc2cccnc2c1`, the concentration for half-maximal inhibition (IC50) stood at 2.66 µM in the test on LNCaP, 3.22 µM in the test with VCaP, 11.2 µM in the test with PC-3 and 5.82 µM with CWR22R.

In the case of `C[C@@H](Cn1ccc(-c2ccc(C#N)c(Cl)c2)n1)Nc1ccccn1`, the figures for the IC50 in the test on LNCaP and in the test with CWR22R were 1.11 µM and greater than 30 µM, respectively.

In the case of `C[C@@H](Cn1ccc(-c2ccc(C#N)c(Cl)c2)n1)Nc1nccc(Cl)n1`, the half-inhibitory concentration (IC50) was 1.4 µM with LNCaP, greater than 30 µM in the test on VCaP, greater than 30 µM in the test on PC-3 and greater than 30 µM in the test with CWR22R.

On to `C[C@@H](Cn1ccc(-c2ccc(C#N)c(Cl)c2)n1)NS(=O)(=O)c1cn(C)cn1`, for which the values for the half-maximal inhibitory concentration (IC50) in the test on LNCaP, in the test with VCaP and with PC-3 were greater than 30 µM, 13.6 µM and greater than 30 µM, respectively.

Consider `C[C@@H](Cn1ccc(-c2ccc(C#N)c(Cl)c2)n1)NC(=O)c1ccccc1F`, for which the 50% inhibitory concentration (IC50) is 1.81 µM in the test on LNCaP, 2.19 µM in the test with VCaP and greater than 30 µM in the test on PC-3.

With `C[C@@H](Cn1ccc(-c2ccc(C#N)c(Cl)c2)n1)Nc1cncnc1`, the IC50 is 2.07 µM in the test with LNCaP; greater than 30 µM with VCaP; greater than 30 µM in the test with PC-3; greater than 30 µM with CWR22R; greater than 30 µM with L02.

Turning to `Cc1ccnc(N[C@@H](C)Cn2ccc(-c3ccc(C#N)c(Cl)c3)n2)n1`, the IC50 is 1.33 µM in the test with LNCaP; 0.85 µM in the test with VCaP; greater than 30 µM in the test on PC-3; 4.76 µM in the test on CWR22R; greater than 30 µM in the test with L02.

For the molecule `COc1ccc(C(=O)N[C@@H](C)Cn2ccc(-c3ccc(C#N)c(Cl)c3)n2)cc1`, the 50% inhibitory concentration (IC50) in the test with LNCaP was 3.41 µM; in the test with VCaP it was 1.54 µM; with PC-3, greater than 30 µM.

Regarding `C[C@@H](Cn1ccc(-c2ccc(C#N)c(Cl)c2)n1)NC(=O)c1cccc(OCC(O)CO)c1` (stereo not given in full), the IC50 with LNCaP was 0.74 µM; in the test on VCaP it was 0.59 µM; in the test on PC-3, greater than 30 µM; with CWR22R it was greater than 30 µM; in the test with L02, greater than 30 µM.

Consider `C[C@@H](Cn1ccc(-c2ccc(C#N)c(Cl)c2)n1)Nc1ccnc2ccccc12`, for which the IC50 in the test on LNCaP amounted to 4.81 µM; in the test on VCaP, 2.41 µM; in the test on CWR22R, 4.29 µM.

For the molecule `C[C@@H](Cn1ccc(-c2ccc(C#N)c(Cl)c2)n1)Nc1nccc2ccccc12`, the IC50 with LNCaP is 2.1 µM; in the test with VCaP, 1.47 µM; with PC-3, greater than 30 µM; with CWR22R, 3.57 µM.

Take `C[C@@H](Cn1ccc(-c2ccc(C#N)c(Cl)c2)n1)Nc1ccc2ncccc2c1`: the 50% inhibitory concentration (IC50) was 13 µM in the test on LNCaP and greater than 30 µM in the test with VCaP.

In the case of `C[C@@H](Cn1ccc(-c2ccc(C#N)c(Cl)c2)n1)Nc1cnc2ccccc2c1`, the 50% inhibitory concentration (IC50) came out at 1.87 µM with LNCaP, 1.94 µM in the test on VCaP and 6.04 µM with CWR22R.

Consider `CC(=O)c1ccc(S(=O)(=O)N[C@@H](C)Cn2ccc(-c3ccc(C#N)c(Cl)c3)n2)cc1`, for which the IC50 with LNCaP is 5.23 µM; in the test on VCaP it was 3.95 µM; in the test on PC-3, greater than 30 µM.

Consider `COC(=O)/C=C/C(=O)N[C@@H](C)Cn1ccc(-c2ccc(C#N)c(Cl)c2)n1`, for which the IC50 with LNCaP is 2.46 µM; in the test on VCaP, 5.23 µM; in the test on PC-3, greater than 30 µM.

As for `C[C@H](Cn1ccc(-c2ccc(C#N)c(Cl)c2)n1)Nc1ncnc2nc[nH]c12`, the concentration for half-maximal inhibition (IC50) turned out to be 0.85 µM in the test on LNCaP, 2 µM in the test with VCaP, 1.56 µM in the test on PC-3 and 10.6 µM with CWR22R.

As to `C[C@@H](Cn1ccc(-c2ccc(C#N)c(Cl)c2)n1)NS(=O)(=O)c1cccnc1`, the IC50 was 6.14 µM in the test with LNCaP, 2.45 µM with VCaP and greater than 30 µM in the test on PC-3.

For the molecule `C[C@H](Cn1ccc(-c2ccc(C#N)c(Cl)c2)n1)Nc1ncnc2ccccc12`, the IC50 is 0.97 µM in the test with LNCaP, greater than 30 µM in the test with VCaP and 9.71 µM in the test on CWR22R.

With `C[C@@H](Cn1ccc(-c2ccc(C#N)c(Cl)c2)n1)Nc1nc(Cl)nc2nc[nH]c12`, the 50% inhibitory concentration (IC50) was 2.66 µM with LNCaP; 2.7 µM in the test with VCaP; greater than 30 µM in the test on PC-3; 4.38 µM in the test with CWR22R; 14.5 µM in the test on L02.

For `C[C@@H](Cn1ccc(-c2ccc(C#N)c(Cl)c2)n1)NC(=O)C1CC(=O)C1`, the results for the IC50 in the test with LNCaP, in the test on VCaP and in the test with PC-3 were 3.04 µM, 22.5 µM and greater than 30 µM, respectively.

Take `C[C@@H](Cn1ccc(-c2ccc(C#N)c(Cl)c2)n1)Nc1ncccn1`: the half-inhibitory concentration (IC50) with LNCaP is 1.18 µM; with VCaP, 0.48 µM; in the test on PC-3, greater than 30 µM; with CWR22R, 12.5 µM; in the test with L02, greater than 30 µM.

On to `CC(=O)c1cc(C(=O)N[C@@H](C)Cn2ccc(-c3cc(F)c(C#N)c(Cl)c3)n2)n[nH]1`, for which the IC50 in the test with LNCaP was 1.1 µM; in the test on PC-3, greater than 30 µM; with CWR22R, greater than 30 µM; in the test with L02, 27.7 µM.

`C[C@@H](Cn1ccc(-c2ccc(C#N)c(Cl)c2)n1)Nc1cncc2ccccc12`: the half-maximal inhibitory concentration (IC50) with LNCaP was determined as 2.28 µM; in the test on VCaP, 12.4 µM.

As for `C[C@@H](Cn1ccc(-c2ccc(C#N)c(Cl)c2)n1)Nc1ccc2ccccc2n1`, the IC50 in the test on LNCaP is 2.3 µM; with VCaP it was 0.87 µM; in the test on PC-3 it was greater than 30 µM; in the test on CWR22R it was 7.95 µM.

As for `CC(=O)c1cccc(NC(=O)C(C)Cn2ccc(-c3ccc(C#N)c(Cl)c3)n2)c1` (racemic), the IC50 was 1.54 µM in the test on LNCaP, 2.98 µM in the test with VCaP and greater than 30 µM in the test on PC-3.

`C[C@@H](Cn1ccc(-c2ccc(C#N)c(Cl)c2)n1)Nc1cccc2ccccc12`: the results for the IC50 in the test on LNCaP, in the test on VCaP and in the test on CWR22R were 0.87 µM, 28.1 µM and greater than 30 µM, respectively.

As to `C[C@@H](Cn1ccc(-c2ccc(C#N)c(Cl)c2)n1)Nc1cccc2ccncc12`, the IC50 came out at 3.09 µM in the test with LNCaP, 4.02 µM in the test on VCaP, 5.13 µM with PC-3 and 4.72 µM in the test with CWR22R.

In the case of `C[C@@H](Cn1ccc(-c2ccc(C#N)c(Cl)c2)n1)Nc1cccc2cccnc12`, the IC50 is 0.79 µM in the test on LNCaP, greater than 30 µM in the test with VCaP and greater than 30 µM in the test on CWR22R.

On to `C[C@@H](Cn1ccc(-c2ccc(C#N)c(Cl)c2)n1)Nc1ccc2cnccc2c1`, for which the IC50 in the test with LNCaP was 0.51 µM; with VCaP, 2.26 µM; in the test with CWR22R it was 2.98 µM.

For the molecule `C[C@@H](Cn1ccc(-c2ccc(C#N)c(Cl)c2)n1)Nc1ccccc1`, the half-maximal inhibitory concentration (IC50) in the test on LNCaP is 0.71 µM; in the test with VCaP, greater than 30 µM; in the test on PC-3 it was 3.21 µM; in the test with CWR22R, greater than 30 µM; with L02, 29.4 µM.

For the origin of these results see ChEMBL document CHEMBL4359895, “Discovery and biological evaluation of darolutamide derivatives as inhibitors and down-regulators of wild-type AR and the mutants” (Eur J Med Chem, 2019).
